Assay results from different studies.
Each line is one published result; the experiments were not run side by side.
CDK8 with cyclin C: Cyclin-dependent kinase 8, with cyclin C (CDK8, Homo sapiens, UniProt P49336)
CDK8: Cyclin-dependent kinase 8 (CDK8, Homo sapiens, UniProt P49336)

| SMILES | target | observed | mode | method | tested at | quantity | result |
| --- | --- | --- | --- | --- | --- | --- | --- |
| CCOc1cc(-c2nncn2C)ccc1Nc1ncc2cc(C)nc(NCC(C)(C)C)c2n1 | CDK8 with cyclin C | cell-free assay | – | TR-FRET | 1 µM | inhibition | ≤ 15% |
| O=C(Nc1cnn(-c2csc(C(=O)NC3COC3)c2)c1)Nc1ccccc1Cl | CDK8 with cyclin C | enzyme activity | inhibitor | – | 5 µM | remaining activity | 101% |
| CC1(C)NC(=O)c2[nH]c3c(Cl)c(Cl)ccc3c2C1C#N (stereo not shown) | CDK8 | thermal stability | – | DSF | 10 µM | ΔTm | 0.5 °C |
| NS(=O)(=O)c1cc(NC(=O)Cc2ccccc2)ccc1Oc1cccc(Cl)c1 | CDK8 | cell-free assay | – | competition with immobilised ligand | 1 µM | remaining binding | 68% |
| CC(C)(C)c1nc2c(s1)c1nc(N)ncc1c1ccc(NS(=O)(=O)c3c(F)cccc3F)c(F)c12 | CDK8 with cyclin C | enzyme activity | inhibitor | radiometric | 1 µM | remaining activity | 100% |
| Cn1c2c(c3ccc(Cl)c(Cl)c31)C(C#N)C1(CCNCC1)NC2=O (racemic) | CDK8 | thermal stability | – | DSF | 10 µM | ΔTm | 2.2 °C |
| C[C@H](c1ccnc(Nc2nc3ccc(-c4cc(N(C)C)ncn4)cc3[nH]2)c1)N1CCN(C(=O)CC(F)(F)F)CC1 | CDK8 | cell-free assay | – | competition with immobilised ligand | 0.1 µM | remaining binding | 96% |
| CN1CCN(C(=O)c2ccc3cc(CCNc4ccnc5ccc(C#N)cc45)ccc3c2)CC1 | CDK8 | binding | – | competition with immobilised ligand | 2 µM | inhibition | > 85% |
| Cn1c2c(Cl)c(Cl)ccc2c2cc(N)[nH]c(=O)c21 | CDK8 | thermal stability | – | DSF | 10 µM | ΔTm | 0.7 °C |
| Cc1c(NC(=O)c2cc(C(N)=O)nc3cc(F)ccc23)c(C(F)(F)F)nn1Cc1ccc(C(C)(C)C)cc1 | CDK8 | cell-free assay | – | competition with immobilised ligand | 1 µM | remaining binding | 100% |
| Cn1c2c(c3ccccc31)C(C#N)C(C)(C)NC2=O (stereo not shown) | CDK8 | thermal stability | – | DSF | 10 µM | ΔTm | 0.8 °C |
| O=C(N1CCS(=O)(=O)CC1)N1C[C@H](c2ccc(OC(F)(F)F)cc2)C[C@H](c2nc(C3CC3)no2)C1 | CDK8 | cell-free assay | – | competition with immobilised ligand | 1 µM | remaining binding | 100% |
| Cc1ccc(C(=O)Nc2ccc(CN3CCN(C)CC3)c(C(F)(F)F)c2)cc1C#Cc1cnc2cccnn12 | CDK8 | enzyme activity | inhibitor | – | 23.5 nM | remaining activity | 9.5% |
